Reference: ChEMBL document CHEMBL3045178, “Metabolites from Aspergillus fumigatus, an endophytic fungus associated with Melia azedarach, and their antifungal, antifeedant, and toxic activities” (J Agric Food Chem, 2012)
Values after ≈ are worked out from the molar mass of the structure shown.

Columns and labels:
[1] = Toxicity in Artemia salina (brine shrimp) […]; assay type: organism-based; details: in vivo
[2] = test system: Colletotrichum gloeosporioides; assay: Antifungal activity against Colletotrichum gloeosporioides at 28 degC after 48 hr microbroth dilution method; assay type: functional
Procedure, shortened: (§1)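 Plant-pathogenic fungi isolated from infected plant organs. Fungi grown 18 h in PD medium at 28 ± 0.5 °C and 150 rpm, then diluted to about 1 × 10^6 CFU in PD medium. Compounds at 2 mg/mL DMSO stock, serially diluted in triplicate in PD medium in 96-well plates before the fungal suspension was added. DMSO served as negative control. After 48 h at 28 ± 0.5 °C, MIC taken as the lowest concentration with no visible growth.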

Botrytis cinerea = assay: Antifungal activity against Botryotinia fuckeliana at 28 degC after 48 hr microbroth dilution method; assay type: functional; procedure, shortened: as §1
Alternaria alternata = assay: Antifungal activity against Alternaria alternata at 28 degC after 48 hr microbroth dilution method; assay type: functional; procedure, shortened: as §1
Fusarium solani = assay: Antifungal activity against Fusarium solani at 28 degC after 48 hr microbroth dilution method; assay type: functional; procedure, shortened: as §1
Alternaria solani = assay: Antifungal activity against Alternaria solani at 28 degC after 48 hr microbroth dilution method; assay type: functional; procedure, shortened: as §1
[3] = test system: Fusarium oxysporum f. sp. niveum; assay: Antifungal activity against Fusarium oxysporum f. sp. niveum at 28 degC after 48 hr microbroth dilution method; assay type: functional; procedure, shortened: as §1
[4] = test system: Fusarium oxysporum f. sp. vasinfectum; assay: Antifungal activity against Fusarium oxysporum f. sp. vasinfectum at 28 degC after 48 hr microbroth dilution method; assay type: functional; procedure, shortened: as §1
Fusarium graminearum = assay: Antifungal activity against Fusarium graminearum at 28 degC after 48 hr microbroth dilution method; assay type: functional
Procedure, shortened: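 Microbroth dilution in PD medium. Fungi were grown 18 h at 28 ± 0.5 °C and 150 rpm, then diluted to about 1 × 10^6 CFU. Compounds (2 mg/mL DMSO stock) were serially diluted in triplicate and fungal suspension added. Incubated 48 h at 28 ± 0.5 °C. MIC was the lowest concentration with no visible growth. Controls: DMSO, carbendazim, hymexazol.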

Mythimna separata = assay: Antifeedant activity against Mythimna separata (Oriental armyworm) larvae assessed as antifeedant index by area of the leaf consumed; assay type: functional; set-up: concentration or dose not given beside the values
Procedure, shortened: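 Positive control prepared at 10 mg/mL in acetone; leaves treated with acetone alone served as control. Ten treated leaves and 10 larvae per Petri dish lined with moistened filter paper. Held at 25 ± 2 °C, 12L:12D, 65−80% rh. Leaf area consumed recorded after 48 h. AFI = (C − T)/C × 100%, from control and treated areas consumed. Three repetitions.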

Compound | LC50 [1] [µg/mL] | MIC [2] [µg/mL] | MIC (Botrytis cinerea) [µg/mL] | MIC (Alternaria alternata) [µg/mL] | MIC (Fusarium solani) [µg/mL] | MIC (Alternaria solani) [µg/mL] | MIC [3] [µg/mL] | MIC [4] [µg/mL] | MIC (Fusarium graminearum) [µg/mL] | AFI (Mythimna separata) [%]
O=C1NCC(=O)N2CCC[C@@H]12 [CYCLO(PROLYLGLYCYL)] | > 100 |  |  |  |  |  |  |  |  | 
COc1ccc2c3c([nH]c2c1)[C@H](C=C(C)C)N1C(=O)[C@@H]2CCCN2C(=O)[C@@]1(O)[C@H]3OC [CYCLOTRYPROSTATIN B] | 37.9 (≈ 89.1 µM) | 12.5 (≈ 29.4 µM) | 12.5 (≈ 29.4 µM) | 12.5 (≈ 29.4 µM) | 25 (≈ 58.8 µM) | 12.5 (≈ 29.4 µM) | 12.5 (≈ 29.4 µM) | 25 (≈ 58.8 µM) | 12.5 (≈ 29.4 µM) | 
C[C@@H]1CN(C)[C@@H]2Cc3c[nH]c4cccc(c34)[C@H]2[C@H]1O [FUMIGACLAVINE B] | > 100 |  |  |  |  |  |  |  |  | 
C[C@@H]1N[C@H]2N(C1=O)c1ccccc1[C@@]2(O)C[C@@H]1C(=O)N[C@@H](C)c2nc3ccccc3c(=O)n21 [FUMIQUINAZOLINE A] | 39.7 (≈ 89.1 µM) | 12.5 (≈ 28.1 µM) | 12.5 (≈ 28.1 µM) | 12.5 (≈ 28.1 µM) | 50 (≈ 112 µM) | 12.5 (≈ 28.1 µM) | 25 (≈ 56.1 µM) | 50 (≈ 112 µM) | 12.5 (≈ 28.1 µM) | 45
C[C@H]1C(=O)N2c3ccccc3[C@@]3(O)C[C@@H]4C(=O)N[C@](C)(c5nc6ccccc6c(=O)n54)N1[C@@H]23 [FUMIQUINAZOLINE D] | > 100 | 25 (≈ 56.4 µM) | 25 (≈ 56.4 µM) | 25 (≈ 56.4 µM) | > 100 | 25 (≈ 56.4 µM) | 50 (≈ 113 µM) | 50 (≈ 113 µM) | 25 (≈ 56.4 µM) | 10
C[C@@H]1NC(=O)[C@@H](Cc2c[nH]c3ccccc23)n2c1nc1ccccc1c2=O [FUMIQUINAZOLINE F] | 55.3 (≈ 154 µM) | 12.5 (≈ 34.9 µM) | 12.5 (≈ 34.9 µM) | 12.5 (≈ 34.9 µM) | 50 (≈ 140 µM) | 25 (≈ 69.8 µM) | 25 (≈ 69.8 µM) | 50 (≈ 140 µM) | 12.5 (≈ 34.9 µM) | 30
C[C@H]1NC(=O)[C@@H](Cc2c[nH]c3ccccc23)n2c1nc1ccccc1c2=O [FUMIQUINAZOLINE G] | 78.8 (≈ 220 µM) | 12.5 (≈ 34.9 µM) | 12.5 (≈ 34.9 µM) | 12.5 (≈ 34.9 µM) | 50 (≈ 140 µM) | 25 (≈ 69.8 µM) | 50 (≈ 140 µM) | 50 (≈ 140 µM) | 12.5 (≈ 34.9 µM) | 
COc1ccc2c3c([nH]c2c1)[C@H](C=C(C)C)N1C(=O)[C@@H]2CCCN2C(=O)[C@@H]1C3 [FUMITREMORGIN] | 40.5 (≈ 107 µM) | 12.5 (≈ 32.9 µM) | 12.5 (≈ 32.9 µM) | 12.5 (≈ 32.9 µM) | 50 (≈ 132 µM) | 25 (≈ 65.9 µM) | 25 (≈ 65.9 µM) | 50 (≈ 132 µM) | 12.5 (≈ 32.9 µM) | 15
CC(=O)O[C@H]1C[C@@]2(C)[C@@H](CC[C@H]3[C@@]4(C)C=CC(=O)[C@@H](C)[C@@H]4[C@H](OC(C)=O)C(=O)[C@@]32C)/C1=C(\CCC=C(C)C)C(=O)O [HELVOLIC ACID] | 73.7 (≈ 130 µM) | 6.25 (≈ 11 µM) | 6.25 (≈ 11 µM) | 6.25 (≈ 11 µM) | 50 (≈ 87.9 µM) | 12.5 (≈ 22 µM) | 12.5 (≈ 22 µM) | 25 (≈ 44 µM) | 6.25 (≈ 11 µM) | 7.5
Cc1cc(O)no1 [HYMEXAZOL] |  | 12.5 (≈ 126 µM) | 12.5 (≈ 126 µM) | 12.5 (≈ 126 µM) | 50 (≈ 505 µM) | 12.5 (≈ 126 µM) | 12.5 (≈ 126 µM) | 25 (≈ 252 µM) | 12.5 (≈ 126 µM) | 
CC/C=C/[C@H](O)[C@H](O)C1=C(C)C(=O)[C@]2(O1)C(=O)N[C@@](OC)(C(=O)c1ccccc1)[C@H]2O [PSEUROTIN A1] | > 100 |  |  |  |  |  |  |  |  | 
CC/C=C\[C@H](O)[C@H](O)C1=C(C)C(=O)[C@]2(O1)C(=O)N[C@@](OC)(C(=O)c1ccccc1)[C@@H]2O [PSEUROTIN A] | > 100 |  |  |  |  |  |  |  |  | 
COc1ccc2c(c1)NC(=O)[C@@]21C=C2C(=O)N3CCC[C@H]3C(=O)N2[C@H]1C=C(C)C [SPIROTRYPROSTATIN B] | > 100 |  |  |  |  |  |  |  |  | 
CC(C)=CCc1cccc2c(C[C@@H]3NC(=O)[C@H](C)NC3=O)c[nH]c12 [TEREZINE D] | > 100 |  |  |  |  |  |  |  |  | 
CC(=O)O[C@@H]1C[C@H](O)[C@@]23CO[C@@H](O)[C@]1(C)[C@@H]2C[C@@H](O)[C@]1(C)[C@@H]3C(=O)[C@H](OC(C)=O)[C@@]2(C)[C@H](c3ccoc3)C[C@H]3O[C@]321 [TOOSENDANIN] | < 1 |  |  |  |  |  |  |  |  | 97.5
COc1ccc2c(C[C@@H]3NC(=O)[C@@H]4CCCN4C3=O)c(CC=C(C)C)[nH]c2c1 [TRYPROSTATIN A] | 44.8 (≈ 117 µM) |  |  |  |  |  |  |  |  | 
C[C@@H]1C(=O)N2c3ccccc3[C@@]3(O)C[C@H](n4cnc5ccccc5c4=O)C(=O)N1[C@H]23 [TRYPTOQUIVALINE O] | 72.8 (≈ 181 µM) | 100 (≈ 249 µM) | 25 (≈ 62.1 µM) | 25 (≈ 62.1 µM) | > 100 | 12.5 (≈ 31.1 µM) | > 100 | > 100 | 50 (≈ 124 µM) | 
O=c1cc[nH]c(=O)[nH]1 [URACIL] | > 100 |  |  |  |  |  |  |  |  | 
COc1ccc2c3c4n(c2c1)[C@H](C=C(C)C)OOC(C)(C)C[C@@H]4N1C(=O)[C@@H]2CCCN2C(=O)[C@]1(O)[C@H]3O [VERRUCULOGEN] | 15.8 (≈ 30.9 µM) | 6.25 (≈ 12.2 µM) | 6.25 (≈ 12.2 µM) | 6.25 (≈ 12.2 µM) | 50 (≈ 97.7 µM) | 12.5 (≈ 24.4 µM) | 12.5 (≈ 24.4 µM) | 25 (≈ 48.9 µM) | 6.25 (≈ 12.2 µM) | 55
